In ChEMBL document CHEMBL1141057, “Synthesis and antibacterial activity of a novel series of DNA gyrase inhibitors: 5-[(E)-2-arylvinyl]pyrazoles” (Bioorg Med Chem Lett, 2005):
≈ marks a conversion by molar mass, not a printed value.

What was measured:
Escherichia coli [1] = test: Minimal inhibitory concentration against Escherichia coli NIHJ JC-2; susceptible strain; assay type: functional
How it was run: (§1)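 MIC determined by the microdilution method.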

Escherichia coli [2] = test: Minimal inhibitory concentration against Escherichia coli W3110 delta acrA; A multidrug efflux pump mutant; assay type: functional; how it was run: as §1
Staphylococcus aureus [3] = test: Minimal inhibitory concentration against Staphylococcus aureus FDA 209P; susceptible strain; assay type: functional
How it was run: (§2)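 MIC determined by the microdilution method against Gram-positive strains, including a susceptible strain and a multidrug-resistant S. aureus strain.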

Staphylococcus aureus [4] = test: Minimal inhibitory concentration against Staphylococcus aureus KMP9; multidrug resistant strain; assay type: functional; how it was run: as §2
Enterococcus faecium [5] = test: Minimal inhibitory concentration against Enterococcus faecium KU1778 (VRE); sparfloxacin, clarithromycin, ampicillin, vancomycin resistant strain; assay type: functional
Streptococcus pneumoniae [6] = test: Minimal inhibitory concentration against Streptococcus pneumoniae KT2524 (PRSP); sparfloxacin, clarithromycin, ampicillin resistant strain; assay type: functional
Staphylococcus aureus [7] = test: Minimal inhibitory concentration against Staphylococcus aureus FDA 209P(MSSA); susceptible strain; assay type: functional
Enterococcus faecium [8] = test: Minimal inhibitory concentration against Enterococcus faecium ATCC 19434 (VSE); susceptible strain; assay type: functional
Streptococcus pneumoniae [9] = test: Minimal inhibitory concentration against Streptococcus pneumoniae ATCC 49619 (PSSP); susceptible strain; assay type: functional
Staphylococcus aureus [10] = test: Minimal inhibitory concentration against Staphylococcus aureus KMP9 (MRSA); sparfloxacin, clarithromycin, ampicillin resistant strain; assay type: functional
[11] = target: T1, DNA topoisomerase 4 subunit A (Escherichia coli K-12, UniProt P0AFI2); test: Inhibitory activity against decatenation of DNA topoisomerase IV isolated from Escherichia coli
T1 sequence (P0AFI2 whole entry): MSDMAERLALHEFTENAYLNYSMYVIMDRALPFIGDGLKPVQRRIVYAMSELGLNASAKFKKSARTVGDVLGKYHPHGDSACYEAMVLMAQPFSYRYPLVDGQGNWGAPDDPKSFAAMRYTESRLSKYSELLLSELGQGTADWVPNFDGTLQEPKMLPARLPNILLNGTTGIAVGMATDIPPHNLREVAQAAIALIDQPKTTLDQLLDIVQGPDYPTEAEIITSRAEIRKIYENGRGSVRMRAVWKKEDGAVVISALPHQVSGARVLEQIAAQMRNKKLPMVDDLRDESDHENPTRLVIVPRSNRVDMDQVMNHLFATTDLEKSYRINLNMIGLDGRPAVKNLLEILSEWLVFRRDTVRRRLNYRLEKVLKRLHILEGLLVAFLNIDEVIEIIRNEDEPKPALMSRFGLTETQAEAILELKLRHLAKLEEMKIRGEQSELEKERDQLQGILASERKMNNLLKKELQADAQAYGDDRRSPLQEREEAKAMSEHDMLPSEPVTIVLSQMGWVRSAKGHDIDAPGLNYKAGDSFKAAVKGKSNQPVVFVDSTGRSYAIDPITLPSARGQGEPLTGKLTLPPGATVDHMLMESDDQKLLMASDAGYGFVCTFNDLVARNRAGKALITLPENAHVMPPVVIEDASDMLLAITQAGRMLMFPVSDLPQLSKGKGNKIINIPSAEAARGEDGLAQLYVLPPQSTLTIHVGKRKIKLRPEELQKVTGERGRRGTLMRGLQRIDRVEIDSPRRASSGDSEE

DNA gyrase = DNA gyrase (Escherichia coli, UniProt P0AES4+P0AES6); test: Inhibitory activity against supercoiling activity of DNA gyrase isolated from Escherichia coli; assay type: protein-complex assay
Staphylococcus aureus [12] = test: 4 Minimal inhibitory concentration against Staphylococcus aureus KMP9; multidrug resistant strain; assay type: functional; how it was run: as §2

SMILES	MIC (Escherichia coli [1]) [µg/mL]	MIC (Escherichia coli [2]) [µg/mL]	MIC (Staphylococcus aureus [3]) [µg/mL]	MIC (Staphylococcus aureus [4]) [µg/mL]	MIC (Enterococcus faecium [5]) [µg/mL]	MIC (Streptococcus pneumoniae [6]) [µg/mL]	MIC (Staphylococcus aureus [7]) [µg/mL]	MIC (Enterococcus faecium [8]) [µg/mL]	MIC (Streptococcus pneumoniae [9]) [µg/mL]	MIC (Staphylococcus aureus [10]) [µg/mL]	IC50 [11] [µM]	IC50 (DNA gyrase) [µM]	MIC (Staphylococcus aureus [12]) [µg/mL]
Clc1cccc(Cl)c1/C=C/c1cc(C2CCNCC2)[nH]n1	> 128	> 128	128 (≈ 397 µM)	> 128									
Clc1cccc(-n2nc(C3CCNCC3)cc2CCc2c(Cl)cccc2Cl)c1	> 128	16 (≈ 36.8 µM)	32 (≈ 73.6 µM)	32 (≈ 73.6 µM)									
Clc1cccc(-n2nc(C3CCNCC3)cc2CCc2c[nH]c3ccc(Cl)cc23)c1	64 (≈ 146 µM)	16 (≈ 36.4 µM)	16 (≈ 36.4 µM)	16 (≈ 36.4 µM)	16 (≈ 36.4 µM)	8 (≈ 18.2 µM)	16 (≈ 36.4 µM)	16 (≈ 36.4 µM)	16 (≈ 36.4 µM)	16 (≈ 36.4 µM)			
Clc1cccc(Cl)c1CCc1cc(C2CCNCC2)[nH]n1	128 (≈ 395 µM)	64 (≈ 197 µM)	32 (≈ 98.7 µM)	64 (≈ 197 µM)									
Clc1ccc(COc2ccc(/C=C/c3cc(C4CCNCC4)[nH]n3)cc2)cc1Cl	4 (≈ 9.34 µM)	2 (≈ 4.67 µM)	2 (≈ 4.67 µM)	2 (≈ 4.67 µM)	1 (≈ 2.33 µM)	1 (≈ 2.33 µM)	2 (≈ 4.67 µM)	2 (≈ 4.67 µM)	2 (≈ 4.67 µM)	2 (≈ 4.67 µM)	64.9	32.4	
Cn1cc(/C=C/c2cc(C3CCNCC3)nn2-c2cccc(Cl)c2)c2cc(Cl)ccc21	> 128	4 (≈ 8.86 µM)	2 (≈ 4.43 µM)	2 (≈ 4.43 µM)	1 (≈ 2.22 µM)	1 (≈ 2.22 µM)	2 (≈ 4.43 µM)	2 (≈ 4.43 µM)	1 (≈ 2.22 µM)	2 (≈ 4.43 µM)	35.4		
Clc1cccc(-n2nc(C3CCNCC3)cc2/C=C/c2c[nH]c3ccc(Cl)cc23)c1	8 (≈ 18.3 µM)	4 (≈ 9.15 µM)	1 (≈ 2.29 µM)	1 (≈ 2.29 µM)	2 (≈ 4.57 µM)	2 (≈ 4.57 µM)	1 (≈ 2.29 µM)	2 (≈ 4.57 µM)	2 (≈ 4.57 µM)	1 (≈ 2.29 µM)	31.8	18.3	
Clc1cccc(-n2nc(C3CCNCC3)cc2/C=C/c2cc3cc(Cl)ccc3[nH]2)c1	16 (≈ 36.6 µM)	4 (≈ 9.15 µM)	2 (≈ 4.57 µM)	4 (≈ 9.15 µM)									
Clc1ccc(/C=C/c2cc(C3CCNCC3)[nH]n2)cc1Cl	8 (≈ 24.8 µM)	4 (≈ 12.4 µM)	4 (≈ 12.4 µM)	4 (≈ 12.4 µM)									
Clc1cccc(-n2nc(C3CCNCC3)cc2/C=C/c2c(Cl)cccc2Cl)c1	64 (≈ 148 µM)	4 (≈ 9.24 µM)	4 (≈ 9.24 µM)	4 (≈ 9.24 µM)	8 (≈ 18.5 µM)	4 (≈ 9.24 µM)	4 (≈ 9.24 µM)	8 (≈ 18.5 µM)	4 (≈ 9.24 µM)	4 (≈ 9.24 µM)			
Clc1cccc(-n2nc(C3CCNCC3)cc2/C=C/c2ccc(Cl)c(Cl)c2)c1	16 (≈ 37 µM)	4 (≈ 9.24 µM)	8 (≈ 18.5 µM)										4 (≈ 9.24 µM)
Clc1cccc(-n2nc(C3CCNCC3)cc2/C=C/c2ccc(OCc3ccc(Cl)c(Cl)c3)cc2)c1	32 (≈ 59.4 µM)	4 (≈ 7.42 µM)	2 (≈ 3.71 µM)	4 (≈ 7.42 µM)									
